ChEMBL document CHEMBL2311421, “Synthesis, crystal structure and antidiabetic activity of substituted (E)-3-(Benzo [d]thiazol-2-ylamino) phenylprop-2-en-1-one” (Eur J Med Chem, 2013)

How the values were obtained:
[1] = Inhibition of Swiss mouse pancreatic glucosidase
In short: (§1)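 Enzyme source: tissue homogenates of pancreas, liver or small intestine from 12 h-starved 10-week-old male Swiss mice (20 g), made 1:10 w/v in ice-cold 10 mM phosphate buffer with 6 mM NaCl plus protease inhibitors. Spun at 10,000 rpm for 10 min; supernatant diluted to A280 0.4. Assayed as for amylase. IC50 from mean of n = 3.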

[2] = Inhibition of Swiss mouse intestinal glucosidase; in short: as §1
[3] = Inhibition of Swiss mouse liver glucosidase; in short: as §1
Pancreatic alpha-amylase = target: T1, Pancreatic alpha-amylase (Sus scrofa, UniProt P00690); experiment: Inhibition of pig pancreatic alpha-amylase by Bernfeld method
T1 sequence (P00690 whole entry): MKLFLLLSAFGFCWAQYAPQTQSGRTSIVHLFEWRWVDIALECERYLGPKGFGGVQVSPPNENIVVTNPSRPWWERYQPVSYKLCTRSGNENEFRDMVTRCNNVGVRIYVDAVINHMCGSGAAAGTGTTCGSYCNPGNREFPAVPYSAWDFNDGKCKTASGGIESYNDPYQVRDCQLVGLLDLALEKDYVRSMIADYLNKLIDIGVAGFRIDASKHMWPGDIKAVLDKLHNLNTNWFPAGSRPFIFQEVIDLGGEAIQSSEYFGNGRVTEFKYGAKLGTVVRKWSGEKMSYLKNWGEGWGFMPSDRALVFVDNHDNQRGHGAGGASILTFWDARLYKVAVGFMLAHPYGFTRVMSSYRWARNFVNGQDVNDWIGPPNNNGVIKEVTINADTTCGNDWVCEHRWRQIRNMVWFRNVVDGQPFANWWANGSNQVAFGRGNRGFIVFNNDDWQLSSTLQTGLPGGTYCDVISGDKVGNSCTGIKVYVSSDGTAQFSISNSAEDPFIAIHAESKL

SMILES	IC50 [1] [µM]	IC50 ([2]; read-out: IC50) [µM]	IC50 ([3]; read-out: IC50) [µM]	IC50 (Pancreatic alpha-amylase) [µM]	IC50 [2]	IC50 [3]
CCOc1ccc2nc(N/C(=C\C(=O)c3ccc(C)cc3)SC)sc2c1	19.9	23.5	24.2	18.9	–	–
CCOc1ccc2nc(N/C(=C\C(=O)c3ccc(Br)cc3)SC)sc2c1	20.9	31.9	15.7	15.9	–	–
CS/C(=C/C(=O)c1ccc(Br)cc1)Nc1nc2ccccc2s1	21.7	45.3	15.4	17.8	–	–
CCOc1ccc2nc(N/C(=C\C(=O)c3ccccc3)SC)sc2c1	18	–	–	16.3	Not Active	Not Active
CCOc1ccc2nc(N/C(=C\C(=O)c3ccc(F)cc3)SC)sc2c1	23.5	49.4	24.2	18.4	–	–
CCOc1ccc2nc(N/C(=C\C(=O)c3ccc(OC)cc3)SC)sc2c1	23.2	29.3	21.4	18.6	–	–
CS/C(=C/C(=O)c1ccc(C)cc1)Nc1nc2ccccc2s1	26.9	30	22.5	20.6	–	–
C[C@H]1O[C@H](O[C@H]2[C@H](O)[C@@H](O)[C@@H](O[C@H]3[C@H](O)[C@@H](O)C(O)O[C@@H]3CO)O[C@@H]2CO)[C@H](O)[C@@H](O)[C@@H]1N[C@H]1C=C(CO)[C@@H](O)[C@H](O)[C@H]1O (some centres not stated) [ACARBOSE]	> 100	–	> 100	–	Not Active	–

Second part, the molecule after the results:

IC50 [1] [µM]	IC50 ([2]; read-out: IC50) [µM]	IC50 ([3]; read-out: IC50) [µM]	IC50 (Pancreatic alpha-amylase) [µM]	IC50 [2]	IC50 [3]	SMILES
24.7	25.9	16.7	16.9	–	–	CS/C(=C/C(=O)c1ccc(Br)cc1)Nc1nc2cc(C)c(C)cc2s1
32.4	44.5	15	20.3	–	–	CS/C(=C/C(=O)c1ccc(Cl)cc1)Nc1nc2ccccc2s1
26.5	14.7	17.4	17.9	–	–	CCOc1ccc2nc(N/C(=C\C(=O)c3ccc(Cl)cc3)SC)sc2c1
33.6	32.1	21.7	19.9	–	–	CS/C(=C/C(=O)c1ccc(F)cc1)Nc1nc2ccccc2s1
